TAAR1 antagonist: antagonists of human TAAR1 | 360,000 tested, 1.5% active | CHO RD-HGA16 TAAR1, Fluo-8 calcium fluorescence, antagonist | inhibition, % at 3 µM | AID 624466;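 active = inhibition above a per-plate cutoff, the mean inhibition of test compounds on that plate plus 3 SD, cut at about 49% in these data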;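 note: 0% = DMSO plus EC80 beta-PEA response and 100% = DMSO alone without agonist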
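test system = CHO RD-HGA16 cells bearing hTAAR1 | replication = singlicate | controls = DMSO-only wells and EC80 β-PEA-stimulated wells | reagent = EC80 β-phenethylamine stimulus | read-out basis = percent inhibition of PEA-evoked calcium signal, max/basal emission ratio | schedule = seeding 17-24 h prior, 75-min 37 °C, 30-min RT dye loading | signal = kinetic Fluo-8 calcium fluorescence measurement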
V1aR counter: V1a receptor agonism, counter-screen for OXTR agonists; P37288; activation, % at 3 µM; 320,000 tested, 0.25% active; AID 2797; CHO-V1R cells, Fluo-8 calcium fluorescence, agonist mode; 0% DMSO, 100% 3 nM vasopressin;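 active = activation above the mean activation of all tested compounds plus 3 SD, per screening run, cut at about 20% in these data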;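 note: signal is peak over basal fluorescence ratio across a 100 second FLIPR read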
OXTR ag: human OXTR agonism. 320,000 tested, 0.32% active. CHO-OTR cells, Fluo-8 calcium fluorescence; normalized: DMSO 0%, oxytocin 100%. activation, % at 3 µM. P30559;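 active = activation above the mean of all tested compounds plus 3 SD, cutoff set per screening run, cut at about 20% in these data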;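 note: peak over basal fluorescence ratio from a 100 s FLIPR kinetic read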
Target sequence (P30559 whole entry, looked up): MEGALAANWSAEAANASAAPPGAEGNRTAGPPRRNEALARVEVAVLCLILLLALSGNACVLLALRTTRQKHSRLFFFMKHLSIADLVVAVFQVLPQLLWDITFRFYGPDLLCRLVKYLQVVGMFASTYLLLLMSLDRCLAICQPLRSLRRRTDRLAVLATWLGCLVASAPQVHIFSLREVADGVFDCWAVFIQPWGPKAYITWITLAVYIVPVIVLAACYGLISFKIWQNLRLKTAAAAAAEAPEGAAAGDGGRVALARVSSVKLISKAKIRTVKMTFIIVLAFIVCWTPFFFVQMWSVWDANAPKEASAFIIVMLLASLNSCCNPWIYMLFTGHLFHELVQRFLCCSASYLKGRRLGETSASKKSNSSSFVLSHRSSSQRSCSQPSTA
OXTR potentiator: potentiators of human oxytocin receptor | P30559 | AID 2445 | activation, % at 3 µM | 320,000 tested, 0.061% active | CHO-OTR cells, Fluo-8 calcium fluorescence, potentiator mode; 0% = oxytocin EC15, 100% = EC100;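 active = activation above that plate's cutoff, the mean activation of tested compounds plus 3 SD, cut at about 6.6% in these data, passing the limit was not always enough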;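 note: 100% uses oxytocin at 75 nM as the full agonist control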
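Material: CHO-OTR cells, human receptor; compound dosing: single dose, 3.0 µM nominal final compound concentration; schedule: 6 min compound pre-incubation at room temperature, 100 s kinetic read; measured by: kinetic Fluo-8 calcium fluorescence; read-out basis: % activation vs EC15 and EC100 oxytocin; controls: EC15 oxytocin alone as 0%, 75 nM oxytocin as 100%; replicates: singlicate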
TAAR1 ag: human TAAR1 agonism. AID 624467. CHO RD-HGA16 TAAR1, Fluo-8 calcium fluorescence; vehicle wells 0%, saturating PEA agonist 100%. 360,000 tested, 0.99% active. activation, % at 3 µM. Q96RJ0;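 active = activation above the mean activation of all test compounds in the run plus 3 SD, cut at about 38% in these data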
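Assay system: CHO-derived RD-HGA16 cells with stable Gα16 and human TAAR1; timing: 17-24 h seeding, 75 min 37 °C dye, 30 min RT; read-out: % activation from peak over basal fluorescence ratio, DMSO-to-PEA scaled; measured by: kinetic Fluo-8 calcium fluorescence; benchmarks: low control DMSO, high control PEA (EC100); doses: 3 µM single concentration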
Numbers without * were called inactive. Most compounds without a hit are left out; they make up all but 2.3% or so of the library.

Screening NC(N)=N/N=C/c1cccc(Cl)c1Cl returned TAAR1 antagonist 17, V1aR counter 5, OXTR ag 6, OXTR potentiator -10 and TAAR1 ag 42*.
Screening COCCCNC(=S)N1CCN(c2nc(-c3ccc(F)cc3)cs2)CC1 returned TAAR1 antagonist 52*, V1aR counter 9, OXTR ag 10, OXTR potentiator -22 and TAAR1 ag 9.
Screening Cc1ccc2c(c1)nnn2C1CCN(S(=O)(=O)c2cccc(S(=O)(=O)N(C)C)c2)CC1 returned TAAR1 antagonist 56*, V1aR counter 11, OXTR ag 9, OXTR potentiator -24 and TAAR1 ag 19.
`COc1ccc(N(CC(=O)Nc2ccc3c(c2)OCO3)S(=O)(=O)c2ccccc2)c(OC)c1` gave TAAR1 antagonist 56*, V1aR counter 1, OXTR ag -2, OXTR potentiator -21 and TAAR1 ag 13.
Cc1ccc(-n2ncc3c(NNC(=O)c4cccs4)ncnc32)cc1 was read as TAAR1 antagonist -12, V1aR counter 1, OXTR ag 1, OXTR potentiator -15 and TAAR1 ag 8.
`CC(=O)c1ccc(C(=O)N2CCCC(N3CCN(c4ccc(F)cc4)CC3)C2)s1` (stereo not drawn) gave TAAR1 antagonist 7, V1aR counter 1, OXTR ag 0, OXTR potentiator -4 and TAAR1 ag 3.
`CC(=O)c1cccc(NC(=O)C2Cc3c(-c4ccco4)ccnc3O2)c1` (stereo not drawn) gave TAAR1 antagonist 15 and TAAR1 ag 12.
Cc1noc(C)c1NC(=O)N(C)C[C@H]1Oc2c(NC(=O)C3CCCCC3)cccc2C(=O)N([C@H](C)CO)C[C@@H]1C was read as TAAR1 antagonist 8, V1aR counter 1, OXTR ag 0, OXTR potentiator -5 and TAAR1 ag 3.
COc1cc(-c2cc(C(=O)Nc3cc(S(=O)(=O)N4CCOCC4)ccc3O)c3ccccc3n2)cc(OC)c1OC was read as TAAR1 antagonist 51*, V1aR counter 1, OXTR ag 0, OXTR potentiator -5 and TAAR1 ag 1.
CC1(C)C(=O)Nc2ccccc2N1C(=O)COC(=O)c1cccc(O)c1 was read as TAAR1 antagonist 31, V1aR counter 0, OXTR ag 2, OXTR potentiator -7 and TAAR1 ag 14.
For COc1ccc(CCNC(=O)CSc2nnc(C(C)N(C)C)n2Cc2ccccc2)cc1OC (stereo not drawn) the results were TAAR1 antagonist -9, V1aR counter 0, OXTR ag 0, OXTR potentiator 3 and TAAR1 ag 1.
For CC(Oc1ccccc1)C(=O)N/N=C/c1ccccn1 (stereo not drawn) the results were TAAR1 antagonist -13, V1aR counter 0, OXTR ag 0, OXTR potentiator -14 and TAAR1 ag 4.
`O=C(Nc1ccncc1)c1ccc2c(c1)S(=O)(=O)c1ccccc1C2=O` gave TAAR1 antagonist 52*, V1aR counter 8, OXTR ag 10, OXTR potentiator -16 and TAAR1 ag 38*.
C=CCC[C@@H](Cc1ccc(F)cc1)C(=O)OC[C@H](Cc1c[nH]c2ccccc12)NC(=O)[C@@H](CC=C)CC(=O)N[C@H](CO)Cc1ccccc1 was read as TAAR1 antagonist 55*, V1aR counter 2, OXTR ag 1, OXTR potentiator -11 and TAAR1 ag 14.
For O=C(c1cc(-c2cccs2)nc2ccccc12)N1CCN(c2ccccc2O)CC1 the results were TAAR1 antagonist 58*, V1aR counter 2, OXTR ag 5, OXTR potentiator -29 and TAAR1 ag 26.
`O=C(NC1(Cc2ccccc2)CCN(Cc2ccc(-c3ccccc3)cc2)C1=O)c1ccccc1` (stereo not drawn) gave TAAR1 antagonist 62*, V1aR counter 2, OXTR ag 4, OXTR potentiator -6 and TAAR1 ag 20.
For Cc1cccc(OCCSc2nc3c([nH]2)c(=N)ncn3Cc2ccccc2)c1 the results were TAAR1 antagonist 56*, V1aR counter 3, OXTR ag 0, OXTR potentiator -9 and TAAR1 ag 19.
Screening Cc1cc(O)ccc1C1(c2ccc(O)cc2C)OC(=O)c2ccccc21 returned TAAR1 antagonist 14, V1aR counter 6, OXTR ag 7, OXTR potentiator -8 and TAAR1 ag 31.
For CCCCn1c(=O)[nH]c2nc3cc(N)ccc3nc2c1=O the results were TAAR1 antagonist 24, V1aR counter 30*, OXTR ag 50*, OXTR potentiator -12 and TAAR1 ag 28.
For CCOc1ccc(C(C)=O)cc1COC(=O)c1ccc2c(c1)NC(=O)CS2 the results were TAAR1 antagonist 52*, V1aR counter 5, OXTR ag 5, OXTR potentiator -10 and TAAR1 ag 11.
Screening Cc1nn(CCCC(=O)NCCc2ccccc2)c(=O)c2nn(-c3ccccc3)c(C)c12 returned TAAR1 antagonist -36, V1aR counter 1, OXTR ag -2, OXTR potentiator -2 and TAAR1 ag -1.
CCC(CC)c1nnc(NC(=O)Cc2ccccc2[N+](=O)[O-])s1 was read as TAAR1 antagonist -9, V1aR counter 15, OXTR ag 15, OXTR potentiator -10 and TAAR1 ag 49*.
Screening CCc1cc2c(nc1CC)CCCN2C returned TAAR1 antagonist -3 and TAAR1 ag 4.
`CC1CN(c2ccc(NC(=S)NNCCC#N)cc2)CC(C)O1` (stereo not drawn) gave TAAR1 antagonist 7, V1aR counter 0, OXTR ag 0, OXTR potentiator -5 and TAAR1 ag 2.
Screening COc1ccc(CN(C)C(=O)c2cc(-c3ccccc3)nc3ccc(C)cc23)c(OC)c1OC returned TAAR1 antagonist 63*, V1aR counter -1, OXTR ag -1, OXTR potentiator -9 and TAAR1 ag 4.
Screening O=C(Cc1ccc(Cl)cc1)Nc1ccc(Br)cc1 returned TAAR1 antagonist 32, V1aR counter -1, OXTR ag -2, OXTR potentiator -7 and TAAR1 ag 40*.
`Cc1ccc(C(=O)Nc2cccc(C(=O)NCc3ccccc3)c2)o1` gave TAAR1 antagonist 17, V1aR counter 1, OXTR ag 1, OXTR potentiator -2 and TAAR1 ag 2.
Screening O=C(COc1ncnc2ccccc12)NC1CCCCC1 returned TAAR1 antagonist 13, V1aR counter 2, OXTR ag 0, OXTR potentiator -3 and TAAR1 ag 0.
Screening C=CCn1c(=O)/c(=C/c2ccc(O)cc2)s/c1=C(/C#N)c1nnc2n1CCCCC2 returned TAAR1 antagonist 18, V1aR counter 7, OXTR ag 10, OXTR potentiator -7 and TAAR1 ag 24.
Screening CN(C)CCN(C(=O)/C=C/c1cccs1)c1nc2ccc(Br)cc2s1 returned TAAR1 antagonist 56*, V1aR counter 2, OXTR ag 4, OXTR potentiator -1 and TAAR1 ag 6.
CCOc1ccc(/C=N/OCC(=O)NC(c2ccccc2)c2ccccc2)cc1 was read as TAAR1 antagonist 53*, V1aR counter 7, OXTR ag 8, OXTR potentiator -12 and TAAR1 ag 28.
CCc1cc(Cn2nc(-c3ccccc3)cc2C(=O)NCc2cccs2)on1 was read as TAAR1 antagonist 63*, V1aR counter 3, OXTR ag 2, OXTR potentiator -16 and TAAR1 ag 11.

High-throughput results: PubChem BioAssay, The Scripps Research Institute Molecular Screening Center
